Experimental findings from PubChem BioAssay are described below.

A number with no mark means an inactive call. Records with an inconclusive call do not appear. The source made the active and inactive calls.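 The calls were made as follows, unless noted: active = RAM network inhibition above 8.4% in each of two replicates, 3 SD over the compound average; inconclusive = above 8.4% inhibition in only one replicate; inactive = 8.4% inhibition or less in each replicate.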

Assay [1] in a line: S. cerevisiae growth inhibition in permissive medium (OD615), pilot counter-assay for S. cerevisiae lifespan shortening project, permissive growth control (AID 705;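 active = growth inhibition above 25% in both replicates, a cutoff set 3 SD above the mean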). As to conditions: OD615, 24 h, at 10 µM, active compounds read high. The essentials: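 System: engineered DeaD yeast; Medium: permissive raffinose/galactose medium; Compound dosing: 10 µM single dose, 0.25% DMSO; Incubation: 4 h cell pre-growth, 24 h exposure at 30 °C; Technique: OD at 615 nm; Evaluation: growth inhibition from lowered OD615 after 24 h.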

Assay [2] in a line: S. cerevisiae growth inhibition in restrictive medium, OD615, pilot screen, restrictive growth control, yeast lifespan reduction project (AID 706;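 active = growth inhibition above a set limit, 3 SD over mean compound inhibition, in both replicates, cut at about 43% in these data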;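 also: modified DeaD lifespan yeast strain shifted to restrictive glucose medium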). As to conditions: OD615, 48 h, at 10 µM, active compounds read high. The essentials: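 Material: modified S. cerevisiae; buffer or medium: CSMM-D glucose medium; doses: one concentration, 10 µM final, 0.25% DMSO; incubation: 48 h compound exposure at 30 °C; detection: optical density at 615 nm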

Assay [3] can be described thus: doxorubicin toxicity protection in MRP-1 cells – H69AR cells, CellTiter-Glo, duplicate, MRP-1 activator project, pilot screen (AID 807;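 active = viability increase at or above a cutoff of the median across tested compounds plus 3 SD, cut at about 8.5% in these data, passing the limit was not always enough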;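 also: compound pretreatment 18-22 h then 72 h combined with doxorubicin; 0% = doxorubicin alone and 100% = vehicle without doxorubicin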). The note with it: H69AR viability with doxorubicin, CellTiter-Glo luminescence; at 10 µM; active compounds read high. (In general: In ATP-based viability assays light output follows the ATP content of the culture.)
The nature of assay [4]: viability of HCT116 without oncogenic beta-catenin – human colon tumor cells, pilot screen (AID 823;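 active = cell viability at or below a set limit in both duplicate runs, the limit being the all-compound median minus 4 SD, cut at about 23% in these data, passing the limit was not always enough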;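 also: 0% = wells killed by 20 µM Hyamine and 100% = untreated DMSO cell wells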). As to conditions: HCT116 beta-catenin knockout viability, CellTiter-Glo, 60 h; at 10 µM; active compounds read low.
Assay [5] is described as follows: viability of PTEN-null HCT116 cells – cell-based, HCT116 clonal line, CellTiter-Glo, pilot screen (AID 824;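 active = viability at or below 27.92% in each of two runs, the all-compound median minus 4 SD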;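 also: 0% = 20 µM Hyamine control and 100% = vehicle cell control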). As to conditions: HCT116 PTEN-deleted viability, 60 h, at 10 µM, active compounds read low.
A short description of assay [6]: RAM pathway blockade in budding yeast – dse1pr::URA3 reporter, 5-FOA selection, pilot screen (AID 869;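 active = inhibition over a set limit, the all-compound mean plus 3 SD, in both replicate runs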;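 also: 0% = DMSO wells with no growth and 100% = 10 µM 1-NA-PP1 with full growth; RAM network block rescues cells from 5-FOA so hits raise OD615 growth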). As to conditions: S. cerevisiae dse1pr::URA3 5-FOA growth, OD615, 2 d; at 10 µM; active compounds read high; strain carries analog-sensitive mutant Cbk1 kinase.
A short description of assay [7]: RAM signaling pathway blockade in yeast – S. cerevisiae, Pdr1DBD-CYC8 efflux-inhibited sensitized strain, primary screen (AID 1298).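 Also: 0% = DMSO untreated cells without growth and 100% = 10 µM 1-NA-PP1 full growth; higher means more yeast growth rescued from 5-FOA killing.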 As to conditions: S. cerevisiae cbk1-as DSE1-URA3 strain, 5-FOA growth OD615, 2 d; at 50 µM; active compounds read high.

Broadly, the viability is a read-out of living cells in per cent, often relative to untreated cells. As a reminder, the inhibition is the share of the control response that was lost under treatment. Regarding `c1ccc(-c2cnc(-c3cccnc3)o2)cc1`, the growth inhibition in assay [1] was 0.08%; in assay [2] it was 7.29%. Further, the viability increase in assay [3] was -4.72%. For the same compound, the viability in assay [4] was 95.5%; in assay [5], 94.4%. Moreover, the inhibition in assay [6] is 2.12%. Moreover, the RAM network inhibition in assay [7] was 1.68%.

`COC(=O)c1nc2cc(C)ccn2c1F`: the growth inhibition in assay [1] is 0.67%; in assay [2] it was 0.595%. Also, the viability increase in assay [3] was -1.42%. Besides, the viability is 105% in assay [4] and 94.3% in assay [5]. The inhibition in assay [6] was 2.7%. Also, in assay [7], the RAM network inhibition was 0.79%.

Turning to `CCN(CC)S(=O)(=O)c1ccc(Cl)c(C(=O)NC2CCCC2)c1`, the growth inhibition is -6.5% in assay [1] and -7.35% in assay [2]. In addition, in assay [3], the viability increase is 0.17%. The viability in assay [4] is 92.9%; in assay [5], 97.1%. Moreover, the inhibition in assay [6] is 0.145%. Besides, in assay [7], the RAM network inhibition was 3.38%.

On to `CC(Oc1ccc(Cl)cc1Cl)C(=O)NCCCN(C)C` (stereo unspecified), for which the growth inhibition in assay [1] is -0.77%; in assay [2], 4.78%. Also, the viability increase in assay [3] was -2.25%. The viability in assay [4] was 99.6%; in assay [5], 100%. Also, in assay [6], the inhibition was 1.79%. For the same compound, in assay [7], the RAM network inhibition is 0.78%.

`O=C(CCCc1ccccc1)NCc1cn2ccsc2n1`: the figures for the growth inhibition in assay [1] and in assay [2] were -8.33% and 6.95%, respectively. The viability increase in assay [3] is 0.97%. The viability in assay [4] is 103%; in assay [5] it was 105%. Besides, the inhibition in assay [6] was 1.31%. In addition, the RAM network inhibition in assay [7] was 5.11%.

Regarding `Cc1cc(C)c(NC(=O)CSc2nnc(-c3ccncc3)n2Cc2ccco2)c(Cl)c1`, the growth inhibition is 6.26% in assay [1] and 12.8% in assay [2]. Also, the viability increase in assay [3] was -0.79%. In addition, the viability in assay [4] was 98%; in assay [5] it was 93.1%. In addition, the inhibition in assay [6] was 1.79%. The RAM network inhibition in assay [7] was 6.08%.

As for `Cc1cc(NCc2ccco2)nc2cc(O)ccc12`, the values for the growth inhibition in assay [1] and in assay [2] were -11.9% and -28.8%, respectively. For the same compound, the viability increase in assay [3] was -5.57%. Moreover, the figures for the viability in assay [4] and in assay [5] were 92.7% and 93.4%, respectively. Moreover, the inhibition in assay [6] is 1.35%. Moreover, the RAM network inhibition in assay [7] is 1.95%.

Regarding `CC(C)CNS(=O)(=O)c1ccc(S(=O)(=O)N2CCN(CCC#N)CC2)cc1`, the growth inhibition in assay [1] was -11.7%; in assay [2], -4.15%. Besides, in assay [3], the viability increase is -0.2%. The figures for the viability in assay [4] and in assay [5] were 99.6% and 103%, respectively. Besides, in assay [6], the inhibition was 0.85%. In addition, in assay [7], the RAM network inhibition was -0.19%.

`CCc1ccc(N2CCN(C(=O)c3ccc(OC)c(OC)c3)CC2)cc1`: the growth inhibition is -15.2% in assay [1] and -8.32% in assay [2]. Also, the viability increase in assay [3] was 2.36%. In addition, the results for the viability in assay [4] and in assay [5] were 57.3% and 79%, respectively. Also, the inhibition in assay [6] is 0.975%. The RAM network inhibition in assay [7] was 2.51%.

Regarding `CCCCn1c(CN2CCOCC2)nc2c1c(=O)n(C)c(=O)n2C`, the values for the growth inhibition in assay [1] and in assay [2] were -1.51% and -7.03%, respectively. In addition, in assay [3], the viability increase was -1.72%. Also, the viability in assay [4] was 93.8%; in assay [5], 89.6%. In assay [6], the inhibition is 0.375%. Further, the RAM network inhibition in assay [7] is 2.4%.

For `COc1c(Cl)cc(-c2noc(C)c2C(=O)NCc2ccc3c(c2)OCO3)cc1Cl`, the growth inhibition in assay [1] was -16.4%; in assay [2] it was -10.4%. In addition, in assay [3], the viability increase is -1.08%. The viability was 89% in assay [4] and 84% in assay [5]. For the same compound, the inhibition in assay [6] is 1.19%. Moreover, the RAM network inhibition in assay [7] was 4.27%.

Take `O=C(Nc1ccc2c(c1)OCO2)c1ccncc1`: the figures for the growth inhibition in assay [1] and in assay [2] were -10.6% and 0.215%, respectively. Besides, in assay [3], the viability increase is -0.85%. The viability is 87.9% in assay [4] and 90.1% in assay [5]. Besides, in assay [6], the inhibition is 0.205%. For the same compound, in assay [7], the RAM network inhibition was 3.42%.

Regarding `Clc1ccccc1OCCN1CCCCC1`, the growth inhibition is -14.4% in assay [1] and -20.6% in assay [2]. Also, the viability increase in assay [3] was 0.57%. Further, the viability was 85.5% in assay [4] and 96.2% in assay [5]. The inhibition in assay [6] was 0.6%. In addition, the RAM network inhibition in assay [7] was 6.74%.

For `O=c1cnn(-c2ccccc2)c(-c2ccccc2)c1`, the growth inhibition in assay [1] was -15.7%; in assay [2], -5.25%. Also, the viability increase in assay [3] is -6.23%. Moreover, the viability in assay [4] was 31.1%; in assay [5], 24% (active). Further, in assay [6], the inhibition was 2.04%. Besides, the RAM network inhibition in assay [7] was 1.25%.

For `CCOC(=O)CC1=C(C#N)C(c2cccnc2)C(C(=O)OCC)=C(N)O1` (stereo unspecified), the results for the growth inhibition in assay [1] and in assay [2] were -0.965% and -12.4%, respectively. The viability increase in assay [3] was -3.12%. For the same compound, the viability was 104% in assay [4] and 99.6% in assay [5]. Besides, the inhibition in assay [6] was 1.98%. In addition, the RAM network inhibition in assay [7] was 8.18%.

For the compound `Cc1ccc(C(c2sc3ncnn3c2O)N2CCC(C)CC2)cc1` (stereo unspecified), the growth inhibition in assay [1] is 1.13%; in assay [2] it was 10.3%. Also, in assay [3], the viability increase is 3.76%. Besides, the viability was 102% in assay [4] and 90.2% in assay [5]. Besides, in assay [6], the inhibition was 1.9%. The RAM network inhibition in assay [7] is 2.69%.

As for `Cc1[nH]n2c(=O)c3c(nc2c1-c1ccc(Cl)cc1)CCC3`, the values for the growth inhibition in assay [1] and in assay [2] were -14.1% and -8.77%, respectively. Further, the viability increase in assay [3] was -2.32%. In addition, the viability is 22.5% (active) in assay [4] and 26.8% (active) in assay [5]. In assay [6], the inhibition is 1.88%. The RAM network inhibition in assay [7] is 6.65%.

With `CCCN1Cc2cccc(C(=O)Nc3ccc4c(c3)OCCO4)c2C1=O`, the growth inhibition is 0.22% in assay [1] and -5.64% in assay [2]. In addition, the viability increase in assay [3] is 0.47%. In addition, the viability in assay [4] was 106%; in assay [5], 97.2%. Besides, the inhibition in assay [6] was 1.35%. Also, the RAM network inhibition in assay [7] is 2.75%.
